According to ChEMBL document CHEMBL1132167, “Flavonoid-related modulators of multidrug resistance: synthesis, pharmacological activity, and structure-activity relationships” (J Med Chem, 1999):

Assays:
[1] = target: T1, ATP-dependent translocase ABCB1 (Homo sapiens, UniProt P08183); assay: Pgp transport inhibitory activity at 10 uM was measured by JC-1 accumulation assay method using JC-1 as substrate; assay type: functional
Method in brief: (§1)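 JC-1 stock (1 mg/mL in DMSO) diluted to 5 μg/mL in PBS with 1 g/L glucose, then filtered to remove aggregates (monomer 0.2 μM final). Washed K562/DOX cells at 5×10^5/mL were incubated with JC-1 and compound concurrently at 37 °C, DMSO ≤0.5%. Fluorescence (485/590 nm) was followed to plateau, about 2 h. Accumulation is expressed as % of the 5 μM S9788 plate control after subtracting JC-1 alone. Mean of ≥2 experiments.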

K562 [2] = assay: Modulation factor: IC50(DOX alone)/IC50(DOX+modulator); assay type: functional, Homo sapiens
Method in brief: (§2)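 K562/DOX human erythroleukemia cells (doxorubicin-selected, Pgp-overexpressing; RPMI-1640 + 10% FCS) exposed 72 h to seven graded doxorubicin concentrations (six wells each) plus tested compound at 1 or 5 μM, DMSO ≤0.1% final. MTT formazan dissolved in DMSO, A570 read. Survival relative to untreated wells; DOX IC50 by linear interpolation; MF = IC50(DOX alone)/IC50(DOX + compound). Mean of ≥2 independent experiments.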

K562 [3] = assay: Ability to potentiate DOX cytotoxicity on K562/DOX MDR cells. Cell survival was assayed by MTT conversion; assay type: functional, cell-based; conditions: Homo sapiens; method in brief: as §2
[4] = target: T1, ATP-dependent translocase ABCB1; assay: Pgp transport inhibitory activity at 5 uM was measured by JC-1 accumulation assay method using JC-1 as substrate; assay type: functional; method in brief: as §1
[5] = Modulation factor: IC50(DOX alone)/IC50(DOX+modulator).; assay type: functional; method in brief: as §2
[6] = target: T1, ATP-dependent translocase ABCB1; assay: Pgp transport inhibitory activity at 1 uM was measured by JC-1 accumulation assay method using JC-1 as substrate; assay type: functional; method in brief: as §1
[7] = (§3) modulation factor: IC50 (uM); assay type: functional
[8] = as §3; assay type: functional; remark: listed apart in the source

T1 sequence (P08183 whole entry): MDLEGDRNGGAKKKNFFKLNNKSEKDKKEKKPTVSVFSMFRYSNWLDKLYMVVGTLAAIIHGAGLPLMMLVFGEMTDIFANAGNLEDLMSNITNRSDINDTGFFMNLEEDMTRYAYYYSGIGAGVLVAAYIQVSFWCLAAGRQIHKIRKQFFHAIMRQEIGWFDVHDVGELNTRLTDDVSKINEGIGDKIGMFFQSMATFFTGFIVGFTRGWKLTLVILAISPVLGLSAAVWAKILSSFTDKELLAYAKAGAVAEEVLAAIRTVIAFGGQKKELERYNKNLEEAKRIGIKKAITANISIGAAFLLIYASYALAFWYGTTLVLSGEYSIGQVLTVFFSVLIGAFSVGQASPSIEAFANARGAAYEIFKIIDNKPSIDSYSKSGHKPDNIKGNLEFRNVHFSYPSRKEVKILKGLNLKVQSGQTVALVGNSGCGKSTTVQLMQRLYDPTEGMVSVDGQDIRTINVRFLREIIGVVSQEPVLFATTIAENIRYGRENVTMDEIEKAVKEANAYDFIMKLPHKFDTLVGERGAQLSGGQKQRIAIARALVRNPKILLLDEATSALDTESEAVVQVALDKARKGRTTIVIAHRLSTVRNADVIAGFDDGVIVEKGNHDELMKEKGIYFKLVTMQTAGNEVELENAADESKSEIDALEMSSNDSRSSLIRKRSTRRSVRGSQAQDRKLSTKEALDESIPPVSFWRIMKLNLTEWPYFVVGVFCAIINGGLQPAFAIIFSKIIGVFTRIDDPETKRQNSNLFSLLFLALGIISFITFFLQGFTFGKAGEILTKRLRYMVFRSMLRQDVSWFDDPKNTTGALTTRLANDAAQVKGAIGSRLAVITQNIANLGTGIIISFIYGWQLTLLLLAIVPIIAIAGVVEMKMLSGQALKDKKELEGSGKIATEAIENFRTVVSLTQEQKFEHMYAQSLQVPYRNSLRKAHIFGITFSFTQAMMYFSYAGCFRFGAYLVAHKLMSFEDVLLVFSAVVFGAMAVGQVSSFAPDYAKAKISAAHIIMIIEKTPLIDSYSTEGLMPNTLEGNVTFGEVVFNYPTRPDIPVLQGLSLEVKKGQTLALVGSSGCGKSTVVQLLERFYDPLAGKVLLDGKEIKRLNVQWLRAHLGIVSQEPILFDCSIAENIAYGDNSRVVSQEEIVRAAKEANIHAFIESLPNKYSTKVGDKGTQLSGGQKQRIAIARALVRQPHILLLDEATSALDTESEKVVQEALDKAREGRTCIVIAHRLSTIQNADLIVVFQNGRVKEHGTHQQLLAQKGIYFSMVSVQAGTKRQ

| Relative JC-1 accumulation [1] | Relative JC-1 accumulation [4] | Relative JC-1 accumulation [6] | Structure (SMILES) | Modulation factor (K562 [2]) | IC50 (K562 [3]) [µM] | Modulation factor [5] | Modulation factor [7] | Modulation factor [8] |
| --- | --- | --- | --- | --- | --- | --- | --- | --- |
| 24 | 26 | 2 | CCOC(=O)COc1cc(-c2cc(=O)c3c(O)cc(OCC(=O)N4CCN(Cc5cc(OC)c(OC)c(OC)c5)CC4)cc3o2)ccc1OC | 3 | > 20 | 31 |  |  |
| 8 | 3 | 0 | COc1ccc(C2CC(=O)c3c(O)cc(OCC(=O)N4CCN(Cc5cc(OC)c(OC)c(OC)c5)CC4)cc3O2)cc1O (configuration not stated) | 2 | > 20 | 21 |  |  |
| 31 | 26 | 4 | CCOC(=O)COc1cc(O)c2c(=O)cc(-c3ccc(OC)c(OCC(=O)N4CCN(Cc5ccc(OC)c(OC)c5)CC4)c3)oc2c1 | 2 | 9 | 25 |  |  |
| 28 | 22 | 2 | CCOC(=O)COc1cc(-c2cc(=O)c3c(O)cc(OCC(=O)N4CCN(Cc5cccc(OC)c5OC)CC4)cc3o2)ccc1OC | 5 | > 20 | 24 |  |  |
| 27 | 28 | 3 | CCOC(=O)COc1cc(-c2cc(=O)c3c(O)cc(OCC(=O)N4CCN(Cc5ccc(OC)c(OC)c5)CC4)cc3o2)ccc1OC | 4 | > 20 | 23 |  |  |
| 0 | 0 | 0 | COc1ccc(-c2cc(=O)c3c(O)cc(O[C@@H]4O[C@H](CO[C@@H]5O[C@@H](C)[C@H](O)[C@@H](O)[C@H]5O)[C@@H](O)[C@H](O)[C@H]4O)cc3o2)cc1OCC(=O)N1CCN(Cc2ccc(OC)c(OC)c2OC)CC1 |  | > 20 |  | 1 |  |
| 23 | 14 | 6 | CCOC(=O)COc1cc(-c2cc(=O)c3c(O)cc(OCC(=O)N4CCN(Cc5ccc(Cl)cc5)CC4)cc3o2)ccc1OC | 4 | 14 | 22 |  |  |
|  |  |  | COc1ccc(CCN(C)CCCC(C#N)(c2ccc(OC)c(OC)c2)C(C)C)cc1OC (configuration not stated) [VERAPAMIL] |  | 37 |  | 31 | 7 |
| 38 | 35 | 10 | CCOC(=O)COc1cc(-c2cc(=O)c3c(O)cc(OCC(=O)N4CCN(Cc5ccccc5)CC4)cc3o2)ccc1OC | 4 | > 20 | 21 |  |  |
| 24 | 13 | 7 | CCOC(=O)COc1cc(O)c2c(=O)cc(-c3ccc(OC)c(OCC(=O)N4CCN(Cc5ccccc5Cl)CC4)c3)oc2c1 | 2 | > 20 | 7 |  |  |
| 53 | 60 | 22 | COc1ccc(-c2cc(=O)c3c(O)cc(OCC(=O)N4CCN(Cc5ccc(OC)c(OC)c5OC)CC4)cc3o2)cc1OCC(=O)N1CCN(Cc2ccc(OC)c(OC)c2OC)CC1 | 1 | 2 |  |  |  |
| 75 | 82 | 72 | COc1ccc(C2CC(=O)c3c(OC(=O)C(C)(C)C)cc(OCC(=O)N4CCN(Cc5ccc(OC)c(OC)c5OC)CC4)cc3O2)cc1OC(=O)C(C)(C)C (configuration not stated) |  | > 20 |  | 45 | 18 |
| 0 | 0 | 0 | COc1ccc(-c2cc(=O)c3c(O)cc(O[C@@H]4O[C@H](CO)[C@H](O)[C@@H](O)[C@H]4O)cc3o2)cc1OCC(=O)N1CCN(Cc2ccc(OC)c(OC)c2OC)CC1 |  | > 20 |  | 1 |  |
| 5 |  | 2 | COc1ccc(CCC(=O)c2c(O)cc(OCC(=O)N3CCN(Cc4ccc(OC)c(OC)c4OC)CC3)cc2O)cc1O |  | > 20 |  | 3 |  |
| 0 | 0 | 0 | COc1ccc(-c2cc(=O)c3c(OCC(=O)N4CCN(Cc5ccc(OC)c(OC)c5OC)CC4)cc(O)cc3o2)cc1O |  | > 20 | 1 |  |  |
| 0 | 0 | 0 | COc1ccc(-c2cc(=O)c3c(O)cc(O)cc3o2)cc1OCC(=O)N1CCN(Cc2ccc(OC)c(OC)c2OC)CC1 |  | > 20 |  | 1 |  |
| 59 | 10 | 1 | CCOC(=O)COc1cc(OCC(=O)N2CCN(Cc3ccc(OC)c(OC)c3OC)CC2)c2c(=O)cc(-c3ccc(OC)c(OCC(=O)OCC)c3)oc2c1 |  | > 20 | 1 |  |  |
| 91 | 82 | 33 | COc1ccc(C2CC(=O)c3c(O)cc(OCC(=O)N4CCN(Cc5ccc(OC)c(OC)c5OC)CC4)cc3O2)cc1OC(C)=O (configuration not stated) |  | > 20 |  | 31 | 8 |
| 56 | 50 | 28 | COc1ccc(-c2cc(=O)c3c(OCC(=O)N4CCN(Cc5ccc(OC)c(OC)c5OC)CC4)cc(OCc4ccccc4)cc3o2)cc1OCc1ccccc1 |  | 8 |  | 45 | 14 |
| 75 | 55 | 2 | COc1ccc(C2CC(=O)c3c(OC(C)=O)cc(OCC(=O)N4CCN(Cc5ccc(OC)c(OC)c5OC)CC4)cc3O2)cc1OC(C)=O (configuration not stated) |  | > 20 |  | 31 | 10 |
| 55 | 56 | 5 | CCOC(=O)COc1cc(O)c2c(=O)cc(-c3ccc(OC)c(OCC(=O)N4CCN(Cc5cc(OC)c(OC)c(OC)c5)CC4)c3)oc2c1 | 5 | 11 | 25 |  |  |
| 73 | 69 | 14 | CCOC(=O)COc1cc(-c2cc(=O)c3c(O)cc(OCC(=O)N4CCN(Cc5ccc(OC)c(OC)c5OC)CC4)cc3o2)ccc1OC | 9 | > 20 | 22 |  |  |
| 30 | 50 | 4 | COc1ccc(-c2cc(=O)c3c(O)cc(OCC(=O)N4CCN(Cc5ccc(OC)c(OC)c5OC)CC4)cc3o2)cc1O | 11 | 6 | 78 |  |  |
| 59 | 56 | 7 | CCOC(=O)COc1cc(O)c2c(=O)cc(-c3ccc(OC)c(OCC(=O)N4CCN(Cc5ccc(OC)c(OC)c5OC)CC4)c3)oc2c1 | 3 | > 20 | 17 |  |  |
| 0 | 0 | 0 | COc1ccc(C2CC(=O)c3c(O)cc(OCC(=O)N4CC[N+](C)(Cc5ccc(OC)c(OC)c5OC)CC4)cc3O2)cc1O.[I-] (configuration not stated) |  | > 20 | 1 |  |  |
| 21 | 17 | 3 | COc1ccc(/C=C/C(=O)c2c(O)cc(OCC(=O)N3CCN(Cc4ccc(OC)c(OC)c4OC)CC3)cc2O)cc1O |  | > 20 |  | 45 | 9 |
| 69 | 50 | 4 | COc1ccc(C2CC(=O)c3c(O)cc(OCC(=O)N4CCN(Cc5ccc(OC)c(OC)c5OC)CC4)cc3O2)cc1O (configuration not stated) | 11 | 16 | 42 |  |  |

| Structure (SMILES) | Relative JC-1 accumulation [1] | Relative JC-1 accumulation [4] | Relative JC-1 accumulation [6] | Modulation factor (K562 [2]) | IC50 (K562 [3]) [µM] | Modulation factor [5] | Modulation factor [7] | Modulation factor [8] |
| --- | --- | --- | --- | --- | --- | --- | --- | --- |
| COc1ccc(C2CC(=O)c3c(O)cc(OCC(=O)N4CCN(Cc5ccc(OC)c(OC)c5)CC4)cc3O2)cc1O (configuration not stated) | 31 | 9 | 0 | 4 | > 20 | 31 |  |  |
| COc1ccc(C2CC(=O)c3c(O)cc(OCC(=O)N4CCN(Cc5cccc(OC)c5OC)CC4)cc3O2)cc1O (configuration not stated) | 6 | 2 | 0 | 4 | > 20 | 28 |  |  |
